Measurements published in article PMC6558985 (Nature chemical biology, 2019).
Changes are numbered by the printed parent chain.

Legend:
Dm-spastin WT = target: T1, Dm-spastin WT (Drosophila melanogaster, UniProt Q8I0P1, DEL311-372); experiment: Steady-state ATPase activity, NADH-coupled assay, Dm-spastin wildtype; type: biochemical, D. melanogaster
T1 sequence (Q8I0P1 with tags, fused parts or gaps DEL311-372 limits assumed): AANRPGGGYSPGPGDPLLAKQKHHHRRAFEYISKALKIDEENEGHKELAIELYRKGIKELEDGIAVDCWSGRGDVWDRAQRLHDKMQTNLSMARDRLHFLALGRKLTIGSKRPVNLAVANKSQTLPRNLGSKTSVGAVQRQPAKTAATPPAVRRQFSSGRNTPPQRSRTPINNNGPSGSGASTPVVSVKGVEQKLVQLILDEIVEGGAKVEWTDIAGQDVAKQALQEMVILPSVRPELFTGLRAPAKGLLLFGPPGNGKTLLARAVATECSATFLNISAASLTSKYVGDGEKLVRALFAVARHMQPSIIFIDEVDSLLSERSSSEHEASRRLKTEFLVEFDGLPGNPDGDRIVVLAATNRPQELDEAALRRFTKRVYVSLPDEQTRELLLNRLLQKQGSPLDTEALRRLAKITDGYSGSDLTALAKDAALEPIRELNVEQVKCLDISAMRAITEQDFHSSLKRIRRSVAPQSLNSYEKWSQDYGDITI
Summary of the method: (§1)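 Recombinant Dm-spastin, wildtype or point mutants, assayed by steady-state ATPase with NADH-coupled read-out at 0.5 mM MgATP over a test-compound concentration series. Data were fit to a sigmoidal dose-response equation to give IC50, average ± s.d., n = 3. Separately, rates across ATP concentrations were fit to a cooperative Michaelis-Menten equation for kcat and K1/2.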

Hs-FIGL1 = target: T2, Hs-FIGL1 (Homo sapiens, UniProt Q6PIW4); experiment: Steady-state ATPase activity, NADH-coupled assay, Hs-FIGL1; type: biochemical; conditions: 10 µM compound, 0.5 mM MgATP
T2 sequence (Q6PIW4 288-674): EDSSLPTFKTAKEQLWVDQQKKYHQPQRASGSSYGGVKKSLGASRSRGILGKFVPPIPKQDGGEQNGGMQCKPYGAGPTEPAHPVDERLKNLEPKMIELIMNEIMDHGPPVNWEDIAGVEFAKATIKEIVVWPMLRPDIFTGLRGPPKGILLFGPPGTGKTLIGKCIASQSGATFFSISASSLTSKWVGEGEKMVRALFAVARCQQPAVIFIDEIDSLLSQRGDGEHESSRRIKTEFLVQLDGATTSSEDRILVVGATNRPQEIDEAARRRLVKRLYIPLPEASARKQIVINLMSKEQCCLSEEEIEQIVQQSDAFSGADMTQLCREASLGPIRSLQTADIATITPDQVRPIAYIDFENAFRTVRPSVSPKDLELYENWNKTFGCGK
Summary of the method: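 Recombinant AAA protein constructs assayed by steady-state ATPase with NADH-coupled read-out at 0.5 mM MgATP, with test compound at 2 µM or 10 µM. Activity is reported as percent of steady-state ATPase activity, average ± s.d., n = 3.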

[1] = tested on: Dm-spastin, Hs-FIGL1, Hs-PCH2, Mm-VCP, Xl-katanin; experiment: Screen of selected kinase inhibitors against five AAA proteins; type: biochemical; conditions: 10 µM compound, 0.5 mM ATP
Summary of the method: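 Five recombinant AAA proteins (Dm-spastin, Hs-FIGL1, Hs-PCH2, Mm-VCP, Xl-katanin) were screened for ATPase activity with each test compound at 10 µM and 0.5 mM MgATP. Activity is expressed as percent of the DMSO control, average of n = 2, binned in 10% steps.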

Dm-spastin Q488V = target: T3, Dm-spastin Q488V (Drosophila melanogaster, UniProt Q8I0P1, DEL311-372/Q488V); experiment: Steady-state ATPase activity, NADH-coupled assay, Dm-spastin Q488V; type: biochemical, D. melanogaster
T3 sequence (Q8I0P1 with tags, fused parts or gaps DEL311-372/Q488V limits assumed): T1 sequence (Q8I0P1 with tags, fused parts or gaps DEL311-372 limits assumed) with Q218V
Summary of the method: as §1

Dm-spastin N527C = target: T4, Dm-spastin N527C (Drosophila melanogaster, UniProt Q8I0P1, DEL311-372/N527C); experiment: Steady-state ATPase activity, NADH-coupled assay, Dm-spastin N527C; type: biochemical, D. melanogaster
T4 sequence (Q8I0P1 with tags, fused parts or gaps DEL311-372/N527C limits assumed): T1 sequence (Q8I0P1 with tags, fused parts or gaps DEL311-372 limits assumed) with N257C
Summary of the method: as §1

Dm-spastin N527T = target: T5, Dm-spastin N527T (Drosophila melanogaster, UniProt Q8I0P1, DEL311-372/N527T); experiment: Steady-state ATPase activity, NADH-coupled assay, Dm-spastin N527T; type: biochemical, D. melanogaster
T5 sequence (Q8I0P1 with tags, fused parts or gaps DEL311-372/N527T limits assumed): T1 sequence (Q8I0P1 with tags, fused parts or gaps DEL311-372 limits assumed) with N257T
Summary of the method: as §1

Dm-spastin S689A = target: T6, Dm-spastin S689A (Drosophila melanogaster, UniProt Q8I0P1, DEL311-372/S689A); experiment: Steady-state ATPase activity, NADH-coupled assay, Dm-spastin S689A; type: biochemical, D. melanogaster
T6 sequence (Q8I0P1 with tags, fused parts or gaps DEL311-372/S689A limits assumed): T1 sequence (Q8I0P1 with tags, fused parts or gaps DEL311-372 limits assumed) with S419A
Summary of the method: as §1

Dm-spastin T692A = target: T7, Dm-spastin T692A (Drosophila melanogaster, UniProt Q8I0P1, DEL311-372/T692A); experiment: Steady-state ATPase activity, NADH-coupled assay, Dm-spastin T692A; type: biochemical, D. melanogaster
T7 sequence (Q8I0P1 with tags, fused parts or gaps DEL311-372/T692A limits assumed): T1 sequence (Q8I0P1 with tags, fused parts or gaps DEL311-372 limits assumed) with T422A
Summary of the method: as §1

Dm-spastin = target: T8, Dm-spastin (Drosophila melanogaster, UniProt Q8I0P1, DEL311-372); experiment: In vitro microtubule-severing assay; type: biochemical, D. melanogaster; conditions: 2 µM inhibitor, 0.5 mM MgATP, 15 nM Dm-spastin
T8 sequence (Q8I0P1 with tags, fused parts or gaps DEL311-372 limits assumed): T1 sequence (Q8I0P1 with tags, fused parts or gaps DEL311-372 limits assumed)

Hs-spastin = target: T9, Hs-spastin (Homo sapiens, UniProt Q9UBP0); experiment: Steady-state ATPase activity, NADH-coupled assay, Hs-spastin wildtype; type: biochemical
T9 sequence (Q9UBP0 229-616): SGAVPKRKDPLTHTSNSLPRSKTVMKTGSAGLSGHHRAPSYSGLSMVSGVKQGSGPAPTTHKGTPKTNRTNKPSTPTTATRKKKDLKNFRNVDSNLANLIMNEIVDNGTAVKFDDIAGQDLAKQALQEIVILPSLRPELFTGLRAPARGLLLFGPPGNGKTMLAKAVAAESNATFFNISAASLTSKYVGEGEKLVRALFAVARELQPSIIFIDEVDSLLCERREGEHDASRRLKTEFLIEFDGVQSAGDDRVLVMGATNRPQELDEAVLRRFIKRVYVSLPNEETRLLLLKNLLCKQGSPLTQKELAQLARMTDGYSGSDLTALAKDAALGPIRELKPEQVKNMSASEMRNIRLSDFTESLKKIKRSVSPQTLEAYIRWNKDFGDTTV
Summary of the method: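 Recombinant human spastin purified from E. coli. Steady-state ATPase inhibition was measured over a test-compound concentration series at 1 mM ATP. IC50 reported as average ± s.d., n = 3.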

With `N#CCc1ccc(Nc2nc(Nc3cc(C4CC4)[nH]n3)c3ccccc3n2)cc1` [compound 1, 2-(4-((4-((5-cyclopropyl-1H-pyrazol-3-yl)amino)quinazolin-2-yl)amino)phenyl)acetonitrile, reference compound] the “inhibition of the ATPase activity of Dm-spastin” value (Dm-spastin WT; 10 µM compound, 0.5 mM MgATP) was “substantially inhibited”, the “potency of Dm-spastin inhibition (dose-dependent analysis)” value (Dm-spastin WT; 0.5 mM MgATP, IC50 not determined) was “micromolar range” and the “inhibition of Hs-FIGL1 ATPase activity” value (Hs-FIGL1) was “also inhibited Hs-FIGL1”. The “inhibition of ATPase activity of at least one of five AAA proteins” value [1] was greater than 50%.
For `CN1CCN(c2nc(Nc3cc(-c4ccccc4)[nH]n3)c3ccccc3n2)CC1` [compound 4, 2-(4-methylpiperazin-1-yl)-N-(5-phenyl-1H-pyrazol-3-yl)quinazolin-4-amine], the IC50 (Dm-spastin WT) was 1000 ± 600 nM, the “selectivity for Dm-spastin over four other AAA proteins” value (Dm-spastin WT; 2 µM (Fig. 2 legend; text says 10 µM), 0.5 mM MgATP) was “increased selectivity for Dm-spastin” and the “effect on K1/2 of Dm-spastin across a range of ATP concentrations” value (Dm-spastin WT; MgATP 0.027 to 3 mM) was “increases in K1/2 at higher compound concentrations”. The “effect on kcat of Dm-spastin across a range of ATP concentrations” value (Dm-spastin WT; MgATP 0.027 to 3 mM) was “not substantial changes in kcat”, the IC50 (Dm-spastin Q488V) was roughly 12500 nM and the IC50 (Dm-spastin N527C) was 2900 ± 500 nM. The “reduction of potency by N527C mutation relative to Dm-spastin WT” value (Dm-spastin N527C; P-loop mutation) was ~ 3 fold, the IC50 (Dm-spastin N527T) was greater than 30000 nM and the IC50 (Dm-spastin S689A) was 900 ± 200 nM. For the same compound, the “change of potency by S689A mutation relative to Dm-spastin WT” value (Dm-spastin S689A; sensor-II mutation) was “no substantial difference”, the IC50 (Dm-spastin T692A) was 1500 ± 400 nM and the “reduction of potency by T692A mutation relative to Dm-spastin WT” value (Dm-spastin T692A; sensor-II mutation) was ~ 2 fold.
`C[C@@H]1CNCCN1c1nc(Nc2cc(C(C)(C)C)[nH]n2)c2ccccc2n1` [compound 5, (R)-N-(5-(tert-butyl)-1H-pyrazol-3-yl)-2-(2-methyl-piperazin-1-yl)quinazolin-4-amine] was tested, and the IC50 (Dm-spastin WT) was 106 ± 35 nM, the “potency on Dm-spastin ATPase relative to compound 4 (more potent)” value (Dm-spastin WT; 0.5 mM MgATP) was ~ 10 fold and the Dm-spastin dependent microtubule-severing (Dm-spastin) was “blocked”.
`C[C@@H]1CNCCN1c1nc(Nc2cc(C(C)(C)C)[nH]n2)c2cc[nH]c2n1` [compound 6, (R)-N-(5-(tert-butyl)-1H-pyrazol-3-yl)-2-(2-methylpiperazin-1-yl)-7H-pyrrolo[2,3-d]pyrimidin-4-amine] was tested, and the IC50 (Hs-spastin) was 132 ± 55 nM and the “improved potency on Hs-spastin with respect to compound 5” value (Hs-spastin; 1 mM ATP) was ~ 30 fold.
